Laboratory results published in ChEMBL document CHEMBL4014346, “Lead Optimization Generates CYP11B1 Inhibitors of Pyridylmethyl Isoxazole Type with Improved Pharmacological Profile for the Treatment of Cushing's Disease” (J Med Chem, 2017).

Key:
[1] = Selectivity ratio of IC50 for human CYP11B2 expressed in hamster V79MZ cells to IC50 for human CYP11B1 expressed in hamster V79MZ cells
Summary of the method: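 V79MZ cells expressing recombinant human CYP11B1 or CYP11B2, or rat CYP11B1, incubated with [1,2-³H]-11-deoxycorticosterone (100 nM) and inhibitor over a range of concentrations; ketoconazole as reference.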

[2] = Half life in Sprague-Dawley rat at 28 mg/kg, po administered as single dose by HPLC-MS/MS analysis; type: ADME, organism-based; settings: in vivo
Summary of the method: (§1)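 Female Sprague-Dawley rats (244–299 g), 2 animals, given one oral dose under 2% isoflurane as a freshly sonicated suspension in 0.5% porcine gelatin/5% mannitol in water. Tail-vein plasma precipitated with acetonitrile plus diphenhydramine internal standard, quantified by HPLC-MS/MS in duplicate. Noncompartmental analysis; Cmax and Tmax read directly from the concentration–time curve; F derived against iv dosing.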

[3] = Cmax in Sprague-Dawley rat at 5 mg/kg, iv administered as single dose by HPLC-MS/MS analysis; type: ADME, organism-based; set-up: dose 5 mg/kg, route intravenous; settings: in vivo
Summary of the method: (§2)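 Female Sprague-Dawley rats (244–299 g), 2 animals; single iv dose in PEG300/ethanol/water (60/10/30), under 2% isoflurane anesthesia. Tail-vein blood taken into sodium citrate, plasma spun down, precipitated with acetonitrile containing diphenhydramine internal standard, analysed by HPLC-MS/MS with duplicate injections. Mean parameters from noncompartmental analysis.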

[4] = Tmax in Sprague-Dawley rat at 28 mg/kg, po administered as single dose by HPLC-MS/MS analysis; type: ADME, organism-based; settings: in vivo; summary of the method: as §1
[5] = Cmax in Sprague-Dawley rat at 28 mg/kg, po administered as single dose by HPLC-MS/MS analysis; type: ADME, organism-based; set-up: dose 28 mg/kg, route oral; settings: in vivo; summary of the method: as §1
[6] = Oral bioavailability in Sprague-Dawley rat at 28 mg/kg administered as single dose by HPLC-MS/MS analysis; type: ADME, organism-based; settings: in vivo; summary of the method: as §1
[7] = Volume of distribution at steady state in Sprague-Dawley rat at 5 mg/kg, iv administered as single dose by HPLC-MS/MS analysis; type: ADME, organism-based; settings: in vivo, read-out: Vdss; summary of the method: as §2
[8] = AUC (0 to infinity) in Sprague-Dawley rat at 28 mg/kg, po administered as single dose by HPLC-MS/MS analysis; type: ADME, organism-based; set-up: dose 28 mg/kg, route oral, time infinity; settings: in vivo
[9] = Clearance in Sprague-Dawley rat at 5 mg/kg, iv administered as single dose by HPLC-MS/MS analysis; type: ADME, organism-based; settings: in vivo; summary of the method: as §2
Rattus norvegicus = assay: Time at which plasma concentration stays above in vitro rat CYP11B1 IC50 in Sprague-Dawley rat at 28 mg/kg, po administered as single dose; summary of the method: as §1
Plasma = assay: Plasma concentration in Sprague-Dawley rat at 28 mg/kg, po administered as single dose by HPLC-MS/MS analysis; type: ADME, organism-based; settings: in vivo; summary of the method: as §1
[10] = AUC (0 to infinity) in Sprague-Dawley rat at 5 mg/kg, iv administered as single dose by HPLC-MS/MS analysis; type: ADME, organism-based; set-up: dose 5 mg/kg, route intravenous, time infinity; settings: in vivo
[11] = Half life in Sprague-Dawley rat at 5 mg/kg, iv administered as single dose by HPLC-MS/MS analysis; type: ADME, organism-based; settings: in vivo; summary of the method: as §2

Row | half-life [2] [min] | Cmax [3] [µM] | Tmax [4] [h] | Cmax [5] [µM] | bioavailability [6] [%] | Vd [7] [L/kg] | AUC(0-inf) [8] [ng·h/mL] | clearance [9] [mL/min/kg] | concentration (Plasma) [µM] | AUC(0-inf) [10] [ng·h/mL] | half-life [11] [min] | Compound | Ratio IC50 [1] | Time (Rattus norvegicus)
1 | – | – | – | – | – | – | – | – | – | – | – | Cc1cncc(Cc2cc(-c3ccccc3)no2)c1 | 16 | –
2 | 198 | 27.8 | 2.5 | 6.4 | 50 | 3.1 | 10200 | 22.6 | 4.11 | 3680 | 288 | COc1cncc(Cc2cc(-c3ccccc3)no2)c1 | – | <=7 hr
